From publication PMC6831891 (Molecular Therapy. Nucleic Acids, 2019)

Columns and labels:
[1] = system: S. pyogenes M49 strain 591; assay: Bacterial kill assay; assay type: cell-based, Streptococcus pyogenes; conditions: for Clearance six hours following treatment: 5 μM or 10 μM; for Clearance six hours following treatment / Reduction of CFU per milliliter / Reduction of bacterial counts by scPNA / Reduction of bacterial counts by scPNAs in kill assay: 6 h; for log CFU reduction: six hours following treatment; for Reduction of CFU per milliliter: concentration range 1 to 10 μM, n = 3; for Reduction of bacterial counts by scPNA: 10 μM scPNA, n = 5; for Reduction of bacterial counts by scPNAs in kill assay: up to 5 μM scPNA
Procedure, shortened: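 S. pyogenes overnight cultures diluted in PBS/BHI (7/2) to about 2 × 10^5 CFU/mL. Test compound added to 1–10 μM final, with water as mock. Incubated 6 h at 37°C while rotating at 7 rpm. Dilutions plated on THY agar, and CFU counted after overnight growth at 37°C under 5% CO2/20% O2. Initial screen used two biological replicates; later experiments used at least three.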

gyrA mRNA = assay type: cell-based, Streptococcus pyogenes; conditions: 2 μM CPP-PNA, 6 h, 10^7 CFU/mL in THY; normalised to 5S RNA gene, 2^-ΔΔct; n = 3
[2] = system: S. pyogenes M1 strain AP1; assay: Bacterial kill assay, strain AP1; assay type: cell-based, Streptococcus pyogenes; conditions: 6 h (data not shown; Figure 3B cited)
Procedure, shortened: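 Overnight THY cultures (37°C, 5% CO2/20% O2) diluted in PBS/BHI (7/2) to about 2 × 10^5 CFU/mL. About 10^5 CFU were exposed to CPP-PNA conjugates at 1–10 μM final, with 5 μM used in the isolate comparison; water was the mock. Incubation 6 h at 37°C, rotating at 7 rpm. Viable counts came from plating dilutions on THY agar, compared with the untreated control.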

[3] = system: S. pyogenes strain 591 (M49); assay: G. mellonella infection model; assay type: in vivo, Galleria mellonella
Procedure, shortened: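 Wax moth larvae (150–200 mg) injected into the hemocoel, between the last two pro-leg pairs, with 1–3 × 10^6 CFU/larva. Inoculum was grown overnight in THY, washed twice and resuspended in 0.9% NaCl. Test compound (4 nmol/larva) injected 30 min post-infection; 0.9% NaCl served as mock. Survival recorded daily over 7 days.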

Compound: KKKKKKKK [K8-anti-gyrA PNA]
- Clearance six hours following treatment [1]: no clearance was achieved
- log CFU reduction ([1]; 5 μM): three
- log CFU reduction ([1]; 10 μM): four
- gyrA mRNA level relative to mock-treated bacteria (gyrA mRNA): 60%
- Antimicrobial effect in AP1 [2]: did not show any antimicrobial effect

Compound: RQIKIWFQNRRMKWKK [Ant-anti-gyrA PNA]
- Reduction of CFU per milliliter [1]: no reduction

Compound: KKKKKKKK [K8-anti-gyrA scPNA]
- Reduction of bacterial counts by scPNA [1]: significant reduction
- Reduction of bacterial counts by scPNAs in kill assay [1]: did not lead to the reduction of bacterial counts

Compound: Dansyl-G-C-ELALE LALEALEAALELA [ELA-anti-gyrA PNA]
- Reduction of CFU per milliliter [1]: no reduction

Compound: RXRRXRRXRRXRXB [(RXR)4XB-anti-gyrA PNA]
- Clearance six hours following treatment [1]: no clearance was achieved
- log CFU reduction ([1]; 5 μM): three
- log CFU reduction ([1]; 10 μM): four
- gyrA mRNA level relative to mock-treated bacteria (gyrA mRNA): 56%
- Effect on larvae survival relative to the other active conjugates ([3]; 4 nmol/larva, 7 days): lower compared with the other conjugates

Compound: C[C@H]1COc2c(N3CCN(C)CC3)c(F)cc3c(=O)c(C(=O)O)cn1c23 [levofloxacin, reference compound]
- Survival of infected larvae ([3]; 1 μg levofloxacin alone, untreated infected larvae 20%, n = 30 larvae per group): 46%

Compound: LLIILRRRIRKQAHAHSK [mVE-cadherin-anti-gyrA PNA]
- Reduction of CFU per milliliter [1]: no reduction

Compound: RXRRXRRXRRXRXB [(RXR)4XB-anti-gyrA scPNA]
- Reduction of bacterial counts by scPNA [1]: significant reduction
- Reduction of bacterial counts by scPNAs in kill assay [1]: did not lead to the reduction of bacterial counts
